Source: ChEMBL document CHEMBL4002604, “Evaluation of biological properties of 3,3',4,4'-benzophenonetetracarboxylic dianhydride derivatives and their ability to inhibit hexokinase activity” (2017)

Columns and labels:
P19 [1] = assay: Cytotoxicity against undifferentiated mouse P19 cells assessed as cell mass at 1 to 100 uM after 72 hrs by SRB assay relative to control; type: functional
Outline: (§1)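 Cell mass by SRB assay in P19 cells (CRL-1825), either undifferentiated (P19SCs) or differentiated (P19dCs). Cells exposed to 1, 10 or 100 µM for 24, 48 or 72 h. Values expressed relative to untreated control. Means ± SD from at least 4 independent measurements, 6 repeats each. Significance vs control at p<0.05.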

P19 [2] = assay: Cytotoxicity against differentiated mouse P19 cells assessed as cell mass at 1 to 100 uM after 24 hrs by SRB assay relative to control; type: functional; outline: as §1
P19 [3] = assay: Cytotoxicity against differentiated mouse P19 cells assessed as cell mass at 1 to 100 uM after 48 hrs by SRB assay relative to control; type: functional; outline: as §1
P19 [4] = assay: Cytotoxicity against differentiated mouse P19 cells assessed as cell mass at 1 to 100 uM after 72 hrs by SRB assay relative to control; type: functional; outline: as §1
P19 [5] = assay: Cytotoxicity against undifferentiated mouse P19 cells assessed as metabolic activity at 1 to 100 uM after 24 hrs by resazurin assay relative to control; type: functional
Outline: (§2)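 Metabolic activity by resazurin reduction in undifferentiated (P19SCs) or differentiated (P19dCs) P19 cells. Exposure to 1, 10 or 100 µM for 24, 48 or 72 h. Read-out relative to untreated control. Significance vs control at p<0.05.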

P19 [6] = assay: Cytotoxicity against undifferentiated mouse P19 cells assessed as metabolic activity at 1 to 100 uM after 48 hrs by resazurin assay relative to control; type: functional; outline: as §2
P19 [7] = assay: Cytotoxicity against undifferentiated mouse P19 cells assessed as metabolic activity at 1 to 100 uM after 72 hrs by resazurin assay relative to control; type: functional; outline: as §2
P19 [8] = assay: Cytotoxicity against differentiated mouse P19 cells assessed as metabolic activity at 1 to 100 uM after 24 hrs by resazurin assay relative to control; type: functional; outline: as §2
P19 [9] = assay: Cytotoxicity against differentiated mouse P19 cells assessed as metabolic activity at 1 to 100 uM after 48 hrs by resazurin assay relative to control; type: functional; outline: as §2
P19 [10] = assay: Cytotoxicity against differentiated mouse P19 cells assessed as metabolic activity at 1 to 100 uM after 72 hrs by resazurin assay relative to control; type: functional; outline: as §2
P19 [11] = assay: Cytotoxicity against undifferentiated mouse P19 cells assessed as mitochondrial membrane potential at 1 uM after 72 hrs by TMRF dye based fluorescence assay relative to control; type: functional
Outline: (§3)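 Undifferentiated (P19SCs) or differentiated (P19dCs) P19 cells incubated 24 or 72 h with 1 or 100 µM. Mitochondrial membrane potential and mitochondrial superoxide levels measured and expressed relative to untreated control. Means ± SD from 4 independent measurements, at least 4 repeats each. Significance at p<0.05.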

P19 [12] = assay: Cytotoxicity against undifferentiated mouse P19 cells assessed as mitochondrial membrane potential at 100 uM after 72 hrs by TMRF dye based fluorescence assay relative to control; type: functional; outline: as §3
P19 [13] = assay: Cytotoxicity against undifferentiated mouse P19 cells assessed as mitochondrial superoxide anion level at 1 uM after 24 hrs by MitoSox dye based fluorescence assay relative to control; type: functional; outline: as §3
P19 [14] = assay: Cytotoxicity against undifferentiated mouse P19 cells assessed as mitochondrial superoxide anion level at 100 uM after 72 hrs by MitoSox dye based fluorescence assay relative to control; type: functional; outline: as §3
P19 [15] = assay: Cytotoxicity against differentiated mouse P19 cells assessed as mitochondrial membrane potential at 1 uM after 72 hrs by TMRF dye based fluorescence assay relative to control; type: functional; outline: as §3
[16] = molecular target: T1, Hexokinase-2 (Homo sapiens) (UniProt P52789); assay: Inhibition of recombinant human HK2 using [U-14C]-labeled glucose as substrate in presence of ATP and NADP by G6PD enzyme coupled spectrophotometric assay; settings: in the assay text read “glucose” for “[U-14C]-labeled glucose”
T1 sequence (whole entry): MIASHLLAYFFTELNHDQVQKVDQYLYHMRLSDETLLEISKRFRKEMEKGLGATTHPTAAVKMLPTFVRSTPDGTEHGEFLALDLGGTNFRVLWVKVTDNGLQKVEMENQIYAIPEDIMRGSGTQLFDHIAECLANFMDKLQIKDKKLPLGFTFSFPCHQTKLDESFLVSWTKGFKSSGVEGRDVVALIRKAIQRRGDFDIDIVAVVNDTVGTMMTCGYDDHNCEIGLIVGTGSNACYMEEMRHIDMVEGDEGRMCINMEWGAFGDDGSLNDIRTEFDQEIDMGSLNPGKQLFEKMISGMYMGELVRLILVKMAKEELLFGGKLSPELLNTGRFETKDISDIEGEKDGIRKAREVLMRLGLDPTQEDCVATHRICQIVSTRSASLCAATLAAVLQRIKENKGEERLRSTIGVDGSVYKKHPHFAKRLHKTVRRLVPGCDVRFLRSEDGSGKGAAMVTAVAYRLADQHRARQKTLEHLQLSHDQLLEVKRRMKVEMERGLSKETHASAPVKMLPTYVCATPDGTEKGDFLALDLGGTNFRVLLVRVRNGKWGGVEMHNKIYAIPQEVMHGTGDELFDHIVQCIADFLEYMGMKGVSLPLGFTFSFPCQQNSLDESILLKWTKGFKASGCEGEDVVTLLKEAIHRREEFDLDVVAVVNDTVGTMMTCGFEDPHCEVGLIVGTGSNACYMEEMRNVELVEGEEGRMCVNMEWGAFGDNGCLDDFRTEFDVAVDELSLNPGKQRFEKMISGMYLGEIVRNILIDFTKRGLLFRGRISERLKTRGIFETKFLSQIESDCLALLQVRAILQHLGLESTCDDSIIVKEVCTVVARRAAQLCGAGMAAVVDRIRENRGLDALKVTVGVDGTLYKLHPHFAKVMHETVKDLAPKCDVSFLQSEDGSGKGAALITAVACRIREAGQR
Outline: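 Coupled hexokinase assay at 340 nm following G6P-dependent NADP→NADPH conversion. Enzyme source is freshly prepared, centrifuged undifferentiated P19 lysate supernatant or recombinant human HKII. Buffer: 100 mM Tris-HCl pH 8.0, 0.5 mM EDTA, 10 mM MgCl2, 2 mM glucose, 0.1 mM NADP, 0.1 U/ml G6PD. Preincubated 10 min at 37°C; reaction started with 10 mM ATP. Means ± SD, 4 experiments, at least 4 repeats each.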

P19 [17] = assay: Cytotoxicity against differentiated mouse P19 cells assessed as mitochondrial membrane potential at 100 uM after 72 hrs by TMRF dye based fluorescence assay relative to control; type: functional; outline: as §3
P19 [18] = assay: Cytotoxicity against differentiated mouse P19 cells assessed as mitochondrial superoxide anion level at 1 uM after 24 hrs by MitoSox dye based fluorescence assay relative to control; type: functional; outline: as §3
P19 [19] = assay: Cytotoxicity against differentiated mouse P19 cells assessed as mitochondrial superoxide anion level at 100 uM after 24 hrs by MitoSox dye based fluorescence assay relative to control; type: functional; outline: as §3
P19 [20] = assay: Cytotoxicity against differentiated mouse P19 cells assessed as mitochondrial superoxide anion level at 1 uM after 72 hrs by MitoSox dye based fluorescence assay relative to control; type: functional; outline: as §3
P19 [21] = assay: Cytotoxicity against differentiated mouse P19 cells assessed as mitochondrial superoxide anion level at 100 uM after 72 hrs by MitoSox dye based fluorescence assay relative to control; type: functional; outline: as §3

O=C(c1ccc2c(c1)C(=O)N(c1cccc(O)c1)C2=O)c1ccc2c(c1)C(=O)N(c1cccc(O)c1)C2=O gave an Activity (P19 [1]) of 58.9%, an Activity (P19 [2]) of 100% and an Activity (P19 [3]) of 102.2%. The Activity (P19 [4]) was 71.9%, the Activity (P19 [5]) was 102.6% and the Activity (P19 [6]) was 76.5%. The Activity (P19 [7]) was 59.8%, the Activity (P19 [8]) was 100% and the Activity (P19 [9]) was 97.5%. It also gave an Activity (P19 [10]) of 91.5%, an Activity (P19 [11]) of 110.4% and an Activity (P19 [12]) of 131.1%. It also gave an Activity (P19 [13]) of 83.2%, an Activity (P19 [14]) of 108.3% and an Activity (P19 [15]) of 87.8%. The inhibition [16] was “Dose-dependent effect”, the Activity (P19 [17]) was 50.9% and the Activity (P19 [18]) was 112.2%. The Activity (P19 [19]) was 117.4%, the Activity (P19 [20]) was 105.3% and the Activity (P19 [21]) was 149.1%.
